Laboratory results taken from PMC4750707 (Antimicrobial Agents and Chemotherapy, 2016).

What was measured:
Assay in all cases: PBP competition assay with Bocillin FL
Type in all cases: binding
[1] = molecular target: T1, E. coli PBP1a (Escherichia coli, UniProt P02918)
T1 sequence (P02918 1-850): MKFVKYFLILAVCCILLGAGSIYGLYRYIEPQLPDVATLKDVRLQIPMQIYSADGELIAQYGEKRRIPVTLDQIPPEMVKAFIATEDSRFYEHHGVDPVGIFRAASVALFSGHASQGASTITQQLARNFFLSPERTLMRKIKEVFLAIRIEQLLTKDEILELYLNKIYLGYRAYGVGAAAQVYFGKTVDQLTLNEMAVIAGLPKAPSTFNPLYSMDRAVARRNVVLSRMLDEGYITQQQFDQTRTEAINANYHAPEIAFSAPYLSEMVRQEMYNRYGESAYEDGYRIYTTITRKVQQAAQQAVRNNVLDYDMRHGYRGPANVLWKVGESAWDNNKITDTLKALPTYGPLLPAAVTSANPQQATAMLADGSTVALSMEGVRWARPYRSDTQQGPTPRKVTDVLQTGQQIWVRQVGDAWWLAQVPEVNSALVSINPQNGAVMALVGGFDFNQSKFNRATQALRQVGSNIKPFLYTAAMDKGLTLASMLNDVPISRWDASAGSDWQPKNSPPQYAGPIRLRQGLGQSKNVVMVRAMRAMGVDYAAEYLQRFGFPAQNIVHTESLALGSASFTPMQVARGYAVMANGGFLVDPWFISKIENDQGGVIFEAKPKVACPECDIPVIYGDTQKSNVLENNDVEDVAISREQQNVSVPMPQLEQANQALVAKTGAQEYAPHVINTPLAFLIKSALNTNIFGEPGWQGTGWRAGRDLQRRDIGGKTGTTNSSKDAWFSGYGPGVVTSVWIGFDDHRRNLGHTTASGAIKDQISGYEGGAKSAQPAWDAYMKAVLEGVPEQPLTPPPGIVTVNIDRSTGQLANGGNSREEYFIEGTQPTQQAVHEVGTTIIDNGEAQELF
In short: (§1)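 E. coli K-12 or P. aeruginosa 1771 grown in BHI at 35°C to A600 ~1.5. Cells in 50 mM phosphate pH 7.0 were French-pressed; membranes pelleted at 150,000 × g. Membranes (10–20 μg protein) were pre-incubated with test compound 10 min at 30°C, then Bocillin FL (100 μM final) 20 min. SDS-PAGE, fluorescence scan. IC50 in μg/ml from ≥8 concentrations versus no-drug control.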

[2] = molecular target: T2, E. coli PBP2 (Escherichia coli, UniProt P0AD65)
T2 sequence (P0AD65 1-633): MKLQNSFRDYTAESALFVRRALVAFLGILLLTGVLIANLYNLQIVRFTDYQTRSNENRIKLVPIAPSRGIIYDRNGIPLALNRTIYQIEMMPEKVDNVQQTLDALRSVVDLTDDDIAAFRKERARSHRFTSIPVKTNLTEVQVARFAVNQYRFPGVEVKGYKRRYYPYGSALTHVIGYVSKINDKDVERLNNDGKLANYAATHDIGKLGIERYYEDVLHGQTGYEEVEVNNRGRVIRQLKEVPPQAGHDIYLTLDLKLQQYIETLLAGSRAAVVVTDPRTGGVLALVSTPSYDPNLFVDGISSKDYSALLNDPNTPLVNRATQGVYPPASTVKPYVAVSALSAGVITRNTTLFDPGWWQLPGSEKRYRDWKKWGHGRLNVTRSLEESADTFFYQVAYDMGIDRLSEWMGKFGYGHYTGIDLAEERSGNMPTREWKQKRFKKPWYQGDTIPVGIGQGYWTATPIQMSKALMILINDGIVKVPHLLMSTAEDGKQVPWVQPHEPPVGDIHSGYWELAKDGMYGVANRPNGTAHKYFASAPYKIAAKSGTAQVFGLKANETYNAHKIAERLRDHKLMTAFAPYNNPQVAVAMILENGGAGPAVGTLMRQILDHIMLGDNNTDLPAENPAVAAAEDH
In short: as §1

[3] = molecular target: P. aeruginosa PBP1a (Pseudomonas aeruginosa, UniProt Q07806)
Chain of P. aeruginosa PBP1a (Q07806 whole entry): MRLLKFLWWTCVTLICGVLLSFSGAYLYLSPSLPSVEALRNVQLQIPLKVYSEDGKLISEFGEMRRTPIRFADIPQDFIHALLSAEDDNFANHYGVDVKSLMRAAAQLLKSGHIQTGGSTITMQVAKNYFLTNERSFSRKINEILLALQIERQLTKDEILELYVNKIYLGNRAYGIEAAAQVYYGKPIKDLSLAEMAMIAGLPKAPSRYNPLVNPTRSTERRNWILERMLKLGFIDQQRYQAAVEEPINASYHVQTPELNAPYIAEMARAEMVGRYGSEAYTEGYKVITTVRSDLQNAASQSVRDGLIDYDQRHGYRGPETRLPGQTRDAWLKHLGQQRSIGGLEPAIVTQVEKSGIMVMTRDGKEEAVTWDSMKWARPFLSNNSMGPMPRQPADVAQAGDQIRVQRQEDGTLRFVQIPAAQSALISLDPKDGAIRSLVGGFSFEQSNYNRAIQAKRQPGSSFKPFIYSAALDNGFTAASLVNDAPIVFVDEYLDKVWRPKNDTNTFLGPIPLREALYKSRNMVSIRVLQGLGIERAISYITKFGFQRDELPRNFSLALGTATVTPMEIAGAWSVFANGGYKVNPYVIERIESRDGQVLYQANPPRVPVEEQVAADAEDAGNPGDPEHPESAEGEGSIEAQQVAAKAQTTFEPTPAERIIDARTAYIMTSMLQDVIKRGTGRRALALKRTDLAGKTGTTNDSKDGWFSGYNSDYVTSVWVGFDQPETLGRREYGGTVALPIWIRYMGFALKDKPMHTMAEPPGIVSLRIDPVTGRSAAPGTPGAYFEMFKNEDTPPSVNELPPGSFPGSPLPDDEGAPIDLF
In short: as §1

[4] = molecular target: T3, P. aeruginosa PBP2 (Pseudomonas aeruginosa, UniProt Q9X6V3)
T3 sequence (Q9X6V3 1-646): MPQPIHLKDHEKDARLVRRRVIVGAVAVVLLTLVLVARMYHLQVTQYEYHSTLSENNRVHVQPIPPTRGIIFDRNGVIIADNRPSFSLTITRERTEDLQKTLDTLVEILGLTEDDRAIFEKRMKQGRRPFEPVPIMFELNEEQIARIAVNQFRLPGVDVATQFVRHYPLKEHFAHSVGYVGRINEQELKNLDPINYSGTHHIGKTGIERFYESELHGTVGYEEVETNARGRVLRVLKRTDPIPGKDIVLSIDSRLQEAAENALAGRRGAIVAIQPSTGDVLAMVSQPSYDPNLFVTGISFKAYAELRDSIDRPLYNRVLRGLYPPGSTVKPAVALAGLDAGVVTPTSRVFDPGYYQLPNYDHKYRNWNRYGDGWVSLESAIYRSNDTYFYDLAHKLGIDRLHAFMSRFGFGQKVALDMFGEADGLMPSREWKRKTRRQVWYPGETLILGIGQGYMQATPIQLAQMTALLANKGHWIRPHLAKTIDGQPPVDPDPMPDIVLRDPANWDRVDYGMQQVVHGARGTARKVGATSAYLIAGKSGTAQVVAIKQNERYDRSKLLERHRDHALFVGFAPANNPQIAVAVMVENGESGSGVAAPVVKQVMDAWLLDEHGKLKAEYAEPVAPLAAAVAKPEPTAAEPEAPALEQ
In short: as §1

IC50 [1] [µM] | IC50 [2] [µM] | IC50 [3] [µM] | IC50 [4] [µM] | SMILES
> 49 | 3.47 | > 49 | 4.15 | NC(=O)[C@@H]1CC[C@@H]2CN1C(=O)N2OS(=O)(=O)O [AVI, avibactam]
> 39.9 | 0.0615 | > 39.9 | 0.645 | CC1(C)S[C@@H]2[C@H](/N=C/N3CCCCCC3)C(=O)N2[C@H]1C(=O)O [MEC, amdinocillin]
27.4 | > 45.7 | 0.348 | > 45.7 | CC(C)(O/N=C(\C(=O)N[C@@H]1C(=O)N2C(C(=O)[O-])=C(C[n+]3ccccc3)CS[C@H]12)c1csc(N)n1)C(=O)O [CAZ, ceftazidime]
